ChEMBL document CHEMBL5030522, “A Convenient Chemoenzymatic Preparation of Chimeric Macrocyclic Peptide Antibiotics with Potent Activity against Gram-Negative Pathogens” (2021)
≈ marks a conversion by molar mass, not a printed value. Numbered stars: 1 amine (or outer) side, 2 acyl side, 3 side chain; on linkers, the order of the positions; unused ones are H or OH. Bridge positions count the residues as written; N and C are the ends. Square brackets hold non-standard residues; d marks the D form. Peptide text beside a SMILES is read from it. I, II: the chains in the order shown. X3 = NC(=O)[C@H](Cc1cn(CCCCC(=O)[*:2])nn1)N[*:1]; X2 = NC(=O)[C@H](Cc1cn(CC(=O)[*:2])nn1)N[*:1]; Tle = CC(C)(C)[C@H](N)C(=O)O; dDab = NCC[C@@H](N)C(=O)O; hSer = N[C@@H](CCO)C(=O)O; Dab = NCC[C@H](N)C(=O)O

Experiments:
Format in all cases: functional
Acinetobacter baumannii [1] = assay: Antibacterial activity against Acinetobacter baumannii ATCC 17978 assessed as inhibition of bacterial growth after 16 hrs by broth microdilution method
How it was run: (§1)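 MIC per CLSI broth microdilution. Strains streaked from glycerol stocks on blood agar, 16 h at 37 °C. Single colonies inoculated into cation-adjusted Mueller-Hinton broth (10 mg L–1 Mg2+, 25 mg L–1 Ca2+). Peptides serially diluted in this broth with 0.002% (v/v) final polysorbate-80 in polypropylene plates. Inoculum 5 × 10^5 CFU mL–1. Plates sealed, 16 h at 37 °C, growth scored visually. MIC in μg/mL, triplicates on two separate days.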

Klebsiella pneumoniae [2] = assay: Antibacterial activity against Klebsiella pneumoniae producing NDM1 assessed as inhibition of bacterial growth after 16 hrs by broth microdilution method; how it was run: as §1
Acinetobacter baumannii [3] = assay: Antibacterial activity against multidrug-resistant Acinetobacter baumannii assessed as inhibition of bacterial growth after 16 hrs by broth microdilution method
How it was run: (§2)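 CLSI broth microdilution. Strains grown from glycerol stocks on blood agar 16 h at 37 °C; colonies used to inoculate CAMHB containing 10 mg L–1 Mg2+ and 25 mg L–1 Ca2+. Peptides dissolved in CAMHB with 0.002% (v/v) final polysorbate-80, serially diluted in polypropylene plates; inoculum 5 × 10^5 CFU mL–1. Sealed, 16 h at 37 °C, growth scored visually. MIC in μg/mL; three or more measurements on multiple days.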

Escherichia coli [4] = assay: Antibacterial activity against Escherichia coli producing MCR2 assessed as inhibition of bacterial growth after 16 hrs by broth microdilution method; how it was run: as §1
Klebsiella pneumoniae [5] = assay: Antibacterial activity against Klebsiella pneumoniae ATCC 11228 assessed as inhibition of bacterial growth after 16 hrs by broth microdilution method; how it was run: as §1
Escherichia coli [6] = assay: Antibacterial activity against Escherichia coli ATCC 35218 assessed as inhibition of bacterial growth after 16 hrs by broth microdilution method; how it was run: as §1
Escherichia coli [7] = assay: Antibacterial activity against Escherichia coli producing MCR1 assessed as inhibition of bacterial growth after 16 hrs by broth microdilution method; how it was run: as §1
Pseudomonas aeruginosa [8] = assay: Antibacterial activity against Pseudomonas aeruginosa producing NDM1 assessed as inhibition of bacterial growth after 16 hrs by broth microdilution method; how it was run: as §2
Pseudomonas aeruginosa [9] = assay: Antibacterial activity against Pseudomonas aeruginosa NRZ 08418 producing NDM1 assessed as inhibition of bacterial growth after 16 hrs by broth microdilution method; how it was run: as §1
Acinetobacter baumannii [10] = assay: Antibacterial activity against Acinetobacter baumannii ATCC 9955 assessed as inhibition of bacterial growth after 16 hrs by broth microdilution method; how it was run: as §1
Staphylococcus aureus = assay: Antibacterial activity against methicillin resistant Staphylococcus aureus USA300 by measuring MIC after 16 hrs by broth microdilution method; how it was run: as §2
Pseudomonas aeruginosa [11] = assay: Antibacterial activity against Pseudomonas aeruginosa M-120 assessed as inhibition of bacterial growth after 16 hrs by broth microdilution method; how it was run: as §1
Acinetobacter baumannii [12] = assay: Antibacterial activity against Acinetobacter baumannii NRZ 00687 producing NDM2 assessed as inhibition of bacterial growth after 16 hrs by broth microdilution method; how it was run: as §1
Pseudomonas aeruginosa [13] = assay: Antibacterial activity against Pseudomonas aeruginosa ATCC 27853 assessed as inhibition of bacterial growth after 16 hrs by broth microdilution method; how it was run: as §1
Escherichia coli [14] = assay: Antibacterial activity against Escherichia coli producing NDM1 assessed as inhibition of bacterial growth after 16 hrs by broth microdilution method; how it was run: as §2
Escherichia coli [15] = assay: Antibacterial activity against Escherichia coli producing MCR3 assessed as inhibition of bacterial growth after 16 hrs by broth microdilution method; how it was run: as §1

| Structure (SMILES) | MIC (Acinetobacter baumannii [1]) [µg/mL] | MIC (Klebsiella pneumoniae [2]) [µg/mL] | MIC (Acinetobacter baumannii [3]) [µg/mL] | MIC (Escherichia coli [4]) [µg/mL] | MIC (Klebsiella pneumoniae [5]) [µg/mL] | MIC (Escherichia coli [6]) [µg/mL] | MIC (Escherichia coli [7]) [µg/mL] | MIC (Pseudomonas aeruginosa [8]) [µg/mL] | MIC (Pseudomonas aeruginosa [9]) [µg/mL] | MIC (Acinetobacter baumannii [10]) [µg/mL] | MIC (Staphylococcus aureus) [µg/mL] | MIC (Pseudomonas aeruginosa [11]) [µg/mL] | MIC (Acinetobacter baumannii [12]) [µg/mL] | MIC (Pseudomonas aeruginosa [13]) [µg/mL] | MIC (Escherichia coli [14]) [µg/mL] | MIC (Escherichia coli [15]) [µg/mL] |
| --- | --- | --- | --- | --- | --- | --- | --- | --- | --- | --- | --- | --- | --- | --- | --- | --- |
| CC(C)C[C@@H]1NC(=O)[C@@H](CC(C)C)NC(=O)[C@H](CCN)NC(=O)[C@@H](NC(=O)[C@H](CCN)NC(=O)[C@@H](NC(=O)CCCCn2cc(C[C@H](NC(=O)CC[C@@H]3NC(=O)[C@H](CCN)NC(=O)[C@H](Cc4ccc(O)cc4)NC(=O)[C@H]([C@@H](C)O)NC(=O)[C@H](C(C)C)NC(=O)[C@@H]4CCCN4C(=O)[C@@H](C)NC(=O)[C@H](CO)NC(=O)[C@H](C)NC(=O)[C@H](C(C)(C)C)NC(=O)[C@H](CCO)NC(=O)[C@H](Cc4c[nH]c5ccccc45)NC(=O)[C@H](CCO)NC(=O)[C@@H](CCN)NC3=O)C(N)=O)nn2)[C@@H](C)O)CCNC(=O)[C@H]([C@@H](C)O)NC(=O)[C@H](CCN)NC(=O)[C@H](CCN)NC1=O (I: cyclo([dDab][hSer]W[hSer][Tle]AS[dA]PVTY[Dab]E) / II: T[Dab][Dab][Dab][dL]L[Dab][Dab]T; linker I:14-II:N via X3; lactam II:3-II:C) | 1 (≈ 0.375 µM) | 4 (≈ 1.5 µM) | 2 (≈ 0.749 µM) | 4 (≈ 1.5 µM) | 2 (≈ 0.749 µM) | 1 (≈ 0.375 µM) | 4 (≈ 1.5 µM) | 2 (≈ 0.749 µM) | 4 (≈ 1.5 µM) | 2 (≈ 0.749 µM) | > 64 | – | – | – | – | – |
| CC(C)C[C@@H]1NC(=O)[C@@H](CC(C)C)NC(=O)[C@H](CCN)NC(=O)[C@@H](NC(=O)[C@H](CCN)NC(=O)[C@@H](NC(=O)Cn2cc(C[C@H](NC(=O)CC[C@@H]3NC(=O)[C@H](CCN)NC(=O)[C@H](Cc4ccc(O)cc4)NC(=O)[C@H]([C@@H](C)O)NC(=O)[C@H](C(C)C)NC(=O)[C@@H]4CCCN4C(=O)[C@@H](C)NC(=O)[C@H](CO)NC(=O)[C@H](C)NC(=O)[C@H](C(C)(C)C)NC(=O)[C@H](CCO)NC(=O)[C@H](Cc4c[nH]c5ccccc45)NC(=O)[C@H](CCO)NC(=O)[C@@H](CCN)NC3=O)C(N)=O)nn2)[C@@H](C)O)CCNC(=O)[C@H]([C@@H](C)O)NC(=O)[C@H](CCN)NC(=O)[C@H](CCN)NC1=O (I: cyclo([dDab][hSer]W[hSer][Tle]AS[dA]PVTY[Dab]E) / II: T[Dab][Dab][Dab][dL]L[Dab][Dab]T; linker I:14-II:N via X2; lactam II:3-II:C) | – | 2 (≈ 0.761 µM) | 1 (≈ 0.381 µM) | 2 (≈ 0.761 µM) | – | 0.5 (≈ 0.19 µM) | 2 (≈ 0.761 µM) | 2 (≈ 0.761 µM) | – | 2 (≈ 0.761 µM) | > 6.4 | 4 (≈ 1.52 µM) | 0.5 (≈ 0.19 µM) | 1 (≈ 0.381 µM) | – | – |
| CC(C)C[C@@H]1NC(=O)[C@@H](CC(C)C)NC(=O)[C@H](CCN)NC(=O)[C@@H](NC(=O)[C@H](CCN)NC(=O)[C@@H](NC(=O)[C@H](CCN)NC(=O)CC[C@@H]2NC(=O)[C@H](CCN)NC(=O)[C@H](Cc3ccc(O)cc3)NC(=O)[C@H]([C@@H](C)O)NC(=O)[C@H](C(C)C)NC(=O)[C@@H]3CCCN3C(=O)[C@@H](C)NC(=O)[C@H](CO)NC(=O)[C@H](C)NC(=O)[C@H](C(C)(C)C)NC(=O)[C@H](CCO)NC(=O)[C@H](Cc3c[nH]c4ccccc34)NC(=O)[C@H](CCO)NC(=O)[C@@H](CCN)NC2=O)[C@@H](C)O)CCNC(=O)[C@H]([C@@H](C)O)NC(=O)[C@H](CCN)NC(=O)[C@H](CCN)NC1=O (I: cyclo([dDab][hSer]W[hSer][Tle]AS[dA]PVTY[Dab]E) / II: [Dab]T[Dab][Dab][Dab][dL]L[Dab][Dab]T; amide I:14-II:N; lactam II:4-II:C) | – | 0.8 (≈ 0.316 µM) | 0.2 (≈ 0.079 µM) | 0.2 (≈ 0.079 µM) | – | 0.2 (≈ 0.079 µM) | 0.2 (≈ 0.079 µM) | 0.4 (≈ 0.158 µM) | 0.8 (≈ 0.316 µM) | 0.2 (≈ 0.079 µM) | > 6.4 | – | – | – | 0.1 (≈ 0.0395 µM) | 0.2 (≈ 0.079 µM) |
| CC[C@H](C)CCCCC(=O)N[C@@H](CCN)C(=O)N[C@H](C(=O)N[C@@H](CCN)C(=O)N[C@H]1CCNC(=O)[C@H]([C@@H](C)O)NC(=O)[C@H](CCN)NC(=O)[C@H](CCN)NC(=O)[C@H](CC(C)C)NC(=O)[C@@H](CC(C)C)NC(=O)[C@H](CCN)NC1=O)[C@@H](C)O | 0.4 (≈ 0.342 µM) | 1.6 (≈ 1.37 µM) | 0.4 (≈ 0.342 µM) | > 6.4 | 0.1 (≈ 0.0855 µM) | 0.1 (≈ 0.0855 µM) | 3.2 (≈ 2.74 µM) | 0.4 (≈ 0.342 µM) | 0.8 (≈ 0.684 µM) | 0.4 (≈ 0.342 µM) | > 6.4 | 0.8 (≈ 0.684 µM) | 0.2 (≈ 0.171 µM) | 1.6 (≈ 1.37 µM) | 0.1 (≈ 0.0855 µM) | 3.2 (≈ 2.74 µM) |
